Results reported in paper PMC3263408 (International Journal of Nanomedicine, 2012).
In brackets after ≈: the same amount, converted by molar mass.

Experiments:
[1] = Solubility of curcumin in various vehicles; format: physicochemical
Method in brief: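 Excess test compound was shaken in 1 mL vehicle in a water bath at room temperature for 48 h. It was then centrifuged at 12,000 rpm for 10 min and passed through a 0.45 μm filter, and the supernatant was diluted in methanol. Quantified by HPLC: C18 column (5 μm, 4.6 × 250 mm) at room temperature, methanol:water (3.6% glacial acetic acid) 73:27 v/v, 1.0 mL/min, detection at 428 nm.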

Hela cells = assay: MTT cytotoxicity assay; format: cell-based; conditions: Homo sapiens, 24 h, read-out: IC50 (50% cell killing)
Method in brief: (§1)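 Cells were kept in folate-free RPMI 1640 with 10% FBS at 37°C and 5% CO2, then seeded at 5000/well and left to attach for 24 h. Test compound was given free (DMSO), in SMEDDS or in FSMEDDS, ±1 mM free folate, at 1, 5, 10, 20 and 40 μM for 24 h at 37°C. After three PBS washes, MTT was added for 4 h, formazan dissolved in DMSO, and OD read at 570 nm. Triplicates; IC50 from concentration–viability curves.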

HT-29 cells = assay: MTT cytotoxicity assay; format: cell-based; conditions: Homo sapiens, HT-29, 24 h, read-out: IC50 (50% cell killing)
Method in brief: as §1

[2] = cited from earlier work

solubility at 48 h ([1]; Capryol 90 (oil), oil or lipid, thermodynamic from solid): 9430 ± 800 µg/mL (≈ 25.6 mM) | solubility at 48 h ([1]; Cremophor EL (surfactant), organic solvent or mixture, thermodynamic from solid): 65800 ± 4800 µg/mL (≈ 179 mM) | solubility at 48 h ([1]; Emulsifier OP (surfactant), organic solvent or mixture, thermodynamic from solid): 5160 ± 1030 µg/mL (≈ 14 mM) | solubility at 48 h ([1]; Labrafil M1944CS (oil)): 3170 ± 130 µg/mL (≈ 8.61 mM) | solubility at 48 h ([1]; Labrasol (surfactant), organic solvent or mixture, thermodynamic from solid): 99300 ± 1730 µg/mL (≈ 270 mM) | solubility at 48 h ([1]; PEG 400 (cosurfactant), organic solvent or mixture, thermodynamic from solid): 159800 ± 480 µg/mL (≈ 434 mM) | solubility at 48 h ([1]; Tween 80 (surfactant), organic solvent or mixture, thermodynamic from solid): 4860 ± 1150 µg/mL (≈ 13.2 mM) | solubility at 48 h ([1]; castor oil (oil), oil or lipid, thermodynamic from solid): 1560 ± 470 µg/mL (≈ 4.23 mM) | solubility at 48 h ([1]; ethanol (cosurfactant), organic solvent or mixture, thermodynamic from solid): 5980 ± 630 µg/mL (≈ 16.2 mM) | solubility at 48 h ([1]; ethyl oleate (oil), oil or lipid, thermodynamic from solid): 1040 ± 20 µg/mL (≈ 2.82 mM) | solubility at 48 h ([1]; isopropyl myristate (oil), oil or lipid, thermodynamic from solid): 510 ± 50 µg/mL (≈ 1.38 mM)
Structure (SMILES): COc1cc(/C=C/C(=O)CC(=O)/C=C/c2ccc(O)c(OC)c2)ccc1O [curcumin]
IC50 (Hela cells): 30.4 ± 1.71 µM | IC50 (HT-29 cells): 25.6 ± 2.23 µM | Solubility of curcumin in the aqueous medium [2]: about 11 ng/g
